# High-throughput results from PubChem.
# Rows were chosen to be rich in hits. Some 2% of all compounds tested hit in one or more screens of this group.
# LEDGF integ inh: blocks HIV-1 LEDGF/p75-dependent DNA integration. inhibition, % at 3.7 µM. TR-FRET IN-LEDGF/p75 DNA integration, Eu/Cy5. AID 743269. hit rate 0.64% among 370,000;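 active = inhibition above the screen-wide mean plus 3 SD, cut at about 13% in these data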;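 note: signal is the Cy5 over europium emission ratio at 671 and 618 nm; 0% = plate median of compound wells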
# ARFGAP1 inhibitor: inhibitors of rat ARFGAP1; Arfgap1-stimulated ARF1 GTP hydrolysis, GDP FP detection; inhibition, % at 16.5 µM; hit rate 0.26% among 360,000;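 active = inhibition above a per-plate limit, mean inhibition of low control wells plus 3 SD, cut at about 25% in these data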;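 note: 0% = DMSO wells with enzyme and 100% = wells lacking Arfgap1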
# Target sequence (Q62848 1-136 limits assumed): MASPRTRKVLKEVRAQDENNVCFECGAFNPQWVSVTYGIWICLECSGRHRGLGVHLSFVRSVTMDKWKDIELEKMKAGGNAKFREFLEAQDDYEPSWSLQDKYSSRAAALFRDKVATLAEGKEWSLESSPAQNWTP
#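 Repeats: one replicate per compound; assay system: rat Arfgap1 catalytic domain, aa 1-136; times: enzyme reaction 120 min at 25 °C after 20 min preincubation; detection: FP of antibody-bound GDP Alexa 633 tracer, ex 620/em 688 nm; benchmarks: high control wells lacking Arfgap1, low control full reaction with DMSO; reagent: human ARF1(Δ1-17)-GTP substrate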
# MBD2 DNA inh: inhibitors of human MBD2 binding to methylated oligonucleotide; hit rate 0.31% among 370,000; TR-FRET; AID 686964; Q9UBB5; inhibition, % at 4.4 µM; in the data active = inhibition above about 13%
# ASAP1 inh: blocks human ASAP1-stimulated Arf1 GTP hydrolysis; inhibition, % at 16.5 µM; hit rate 0.19% among 360,000; GDP FP detection; Q9ULH1; in the data active = inhibition above about 25%;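 note: 0% = vehicle with enzyme and substrate and 100% = no enzyme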
# TDP2 absorb: blocks human TDP2 phosphodiesterase activity. recombinant TDP2, T5PNP hydrolysis, p-nitrophenol absorbance 415 nm. inhibition, % at 12.8 µM. hit rate 0.34% among 370,000;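 active = inhibition above the mean of all tested compounds plus 3 SD, set per campaign, cut at about 25% in these data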;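 note: 0% = DMSO with enzyme and 100% = buffer with substrate but no TDP2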
# Target sequence (O95551 whole entry, looked up): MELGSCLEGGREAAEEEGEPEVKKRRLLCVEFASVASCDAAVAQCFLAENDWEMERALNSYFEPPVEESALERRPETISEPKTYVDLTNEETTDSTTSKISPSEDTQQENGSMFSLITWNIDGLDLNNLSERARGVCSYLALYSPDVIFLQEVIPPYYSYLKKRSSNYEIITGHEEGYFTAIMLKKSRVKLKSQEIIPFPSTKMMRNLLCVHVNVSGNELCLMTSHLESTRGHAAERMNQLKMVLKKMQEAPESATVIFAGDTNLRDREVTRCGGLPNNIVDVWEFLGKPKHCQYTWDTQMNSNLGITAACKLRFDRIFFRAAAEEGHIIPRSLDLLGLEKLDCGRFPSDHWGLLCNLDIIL
#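 Evaluation: % inhibition relative to enzyme-containing and enzyme-free wells. Material: recombinant human TDP2. Benchmarks: enzyme-free and DMSO wells. Timing: enzyme reaction with compound for 2 h at 37 °C. Compound dosing: 12.8 µM only. Measured by: p-Nitrophenol epi absorbance. Reagent: T5PNP substrate at 5 mM, a TopII-DNA adduct mimic. Replication: single well per compound.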
# UHRF1 binding: blocks human UHRF1 binding to methylated DNA | hit rate 0.75% among 370,000 | AID 687016 | UHRF1 binding to methylated oligo, TR-FRET | Q96T88 | inhibition, % at 4.4 µM; in the data active = inhibition above about 21%;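 note: UHRF1 SRA domain binding a hemimethylated CpG hairpin DNA probe; 0% = median of test compound wells and 100% = reference inhibitor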
# IN multimer act: counter-screen for LEDGF/p75 integration inhibitors: HIV-1 integrase multimerization activators; activation, % at 7.7 µM; hit rate 17% among 2,000; shares compounds with LEDGF integ inh; TR-FRET HIV-1 integrase multimerization, biochemical; in the data active = activation above about 8.9%
# TRFRET interf: optically interferes with TR-FRET readout in LEDGF counter-screen | shares compounds with LEDGF integ inh | TR-FRET optical interference counterscreen, HIV-1 IN multimerization | 2,000 tested, under 10 active | AID 1053135 | inhibition, % at 7.7 µM;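 active = inhibition above the mean over all tested compounds plus 3 SD, which no compound reached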;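 note: 0% = integrase with antibodies and DMSO and 100% = antibodies without integrase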
# IN-LEDGF confirm: LEDGF/p75-dependent HIV-1 integration inhibition, confirmation; AID 1053136; hit rate 36% among 2,000; TR-FRET LEDGF/p75-dependent HIV-1 integration, biochemical; shares compounds with LEDGF integ inh; inhibition, % at 3.7 µM; in the data active = inhibition above about 14%
# * = called active by the depositor; / = not tested or not shown; ! = not active in a repeat.
SMILES,LEDGF integ inh,ARFGAP1 inhibitor,MBD2 DNA inh,ASAP1 inh,TDP2 absorb,UHRF1 binding,IN multimer act,TRFRET interf,IN-LEDGF confirm
Cc1cc(NC(=O)CCCS(=O)(=O)c2nc(-c3cccs3)cc(C(F)(F)F)n2)no1,19*,14,-3,-14,1,0,-1,5,2
Cc1c(C(=O)NCCN2CCOCC2)oc2ccc(Br)cc12,18*,6,1,10,3,-1,0,0,9
Cc1cc2nc3n(c2cc1C)CC1CC(C(=O)NCc2ccco2)N(C)C31 (centres undefined),27*,17,8,-4,14,45*,0,0,-8
O=C(Nc1ccc(Nc2ccncc2)cc1)c1ccc([N+](=O)[O-])cc1,-1,-14,0,17,6,-3,/,/,/
CCC(=O)NCC[C@@H]1CCc2ccc3c(c21)CCO3,1,/,-2,/,9,2,/,/,/
CCN(CC)C(=O)[C@H]1C[C@H](CC(=O)NCCc2ccccn2)C(=O)N2CCc3c([nH]c4cc(-c5ccco5)ccc34)[C@]12C,65*,9,-3,9,-2,0,0,-1,-5
O=C(N/N=C/c1cccnc1)c1cc(O)c(O)c(O)c1,38*,0,1,-2,15,15,35*,-125,20*
O=C(c1coc(=O)c(Br)c1)N1CCCc2ccccc21,19*,-1,6,2,1,14,-1,4,17*
COc1ccc(Oc2c(Br)cnn(Cc3cccc4ccccc34)c2=O)cc1,-1,/,-1,/,3,1,/,/,/
Nc1c(C(=O)N/N=C/c2cccnc2)oc2nc(-c3ccccc3)cc(-c3ccco3)c12,5,-6,-7,3,-4,-5,/,/,/
CCN(CC)CCCN1C=C2C(=O)C(C)(OC(=O)CCC(=O)OC)C(=O)C=C2C=C1C1CC1 (centres undefined),2,4,0,8,21,1,/,/,/
N#Cc1ccccc1NCCCN1CCC(C(O)(c2ccccc2)c2ccccc2)CC1,12,/,-4,/,-8,-1,/,/,/
O=C1c2ccccc2-c2onc3c(N4CCN(CCO)CC4)cc(N4CCN(C(=O)c5ccco5)CC4)c1c23,-10,15,-7,16,2,-4,/,/,/
Cc1ccsc1/C=N/NC(=O)c1sccc1C,1,3,3,-17,-1,-1,/,/,/
Cc1ccc(NC(=O)C2CCCN2C(=O)NC2CCCCC2)cc1C (centres undefined),53*,13,2,1,-16,6,-4,18,5
CCC1CCc2sc(C(=O)NCC(c3ccc(OC)cc3)N3CCOCC3)cc2C1 (centres undefined),62*,0,0,-3,-2,15,0,2,0
O=C(CNC(=O)c1cccc(F)c1)N/N=C/c1cc(Br)ccc1OC(=O)/C=C/c1ccco1,4,3,4,-4,0,8,/,/,/
COc1ccc(N2CCN(CCCNC(=O)COc3ccc(C)cc3)CC2)cc1,1,/,-5,/,3,-1,/,/,/
